Experimental data: article PMC3190670 (ChemMedChem, 2011)

tested on: Bovine brain tubulin; assay: turbidimetric tubulin assembly; type: biochemical, Bos taurus; settings: read-out: IC50 ± SD [μM]^[a]; 10 μM tubulin, glutamate buffer, GTP, 30°C, 20 min
Method in brief: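 Purified bovine brain tubulin was preincubated with varying test-compound concentrations in glutamate buffer at 30°C, then cooled to 0°C. GTP was added, and mixtures went into 0°C cuvettes and were warmed to 30°C. Assembly was followed turbidimetrically in a recording spectrophotometer. IC50 was the concentration that cut the extent of assembly by 50% after 20 min.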

Compound	IC50 [µM]
COc1cc2oc(C(=O)c3cc(OC)c(OC)c(OC)c3)c(C)c2cc1N [3h, (5-Amino-3-methyl-6-methoxybenzo[b]furan-2-yl)(3,4,5-trimethoxyphenyl)methanone]	0.56 ± 0.08
COc1cc(C(=O)c2oc3c(OC)cc(N)cc3c2C)cc(OC)c1OC [3j, (5-Amino-3-methyl-7-methoxybenzo[b]furan-2-yl)(3,4,5-trimethoxyphenyl)methanone]	1.6 ± 0.1
COc1cc2oc(C(=O)c3cc(OC)c(OC)c(OC)c3)cc2cc1N [3g, (5-Amino-6-methoxybenzo[b]furan-2-yl)(3,4,5-trimethoxyphenyl)methanone]	1.4 ± 0.01
COc1cc(C(=O)c2cc3cc(N)cc(OC)c3o2)cc(OC)c1OC [3i, (5-Amino-7-methoxybenzo[b]furan-2-yl)(3,4,5-trimethoxyphenyl)methanone]	3.1 ± 0.2
C=C(Br)C(=O)Nc1cccc2oc(C(=O)c3cc(OC)c(OC)c(OC)c3)cc12 [4a, 2-Bromo-N-[2-(3,4,5-trimethoxybenzoyl)-1-benzo[b]furan-4-yl]acrylamide]	> 40
